# Assay outcomes as filed in PubChem.
# Most compounds without a hit are left out; they make up all but 2.6% or so of the library.
# KCC2 mod: KCC2 cotransporter modulators, thallium flux, primary screen, cell-based, HEK293 KCC2, FluoZin-2 fluorescence, MLSMR | B-score of Tl+ flux slope (higher = more flux/activation; lower = inhibition) at 10 µM | 2.2% of 190,000 active | Solute carrier family 12 member 5 (Homo sapiens), Q9H2X9 | KCC2 cells, thallium flux FluoZin-2 fluorescence | AID 1456, 2008;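 active means thallium flux slope and its plate-corrected score both differing from the plate sample mean at a set confidence after two filtering rounds, in either direction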;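 further: slope of fluorescence scaled to starting intensity during 10 to 20 s after thallium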
# Target sequence (Q9H2X9 whole entry, looked up): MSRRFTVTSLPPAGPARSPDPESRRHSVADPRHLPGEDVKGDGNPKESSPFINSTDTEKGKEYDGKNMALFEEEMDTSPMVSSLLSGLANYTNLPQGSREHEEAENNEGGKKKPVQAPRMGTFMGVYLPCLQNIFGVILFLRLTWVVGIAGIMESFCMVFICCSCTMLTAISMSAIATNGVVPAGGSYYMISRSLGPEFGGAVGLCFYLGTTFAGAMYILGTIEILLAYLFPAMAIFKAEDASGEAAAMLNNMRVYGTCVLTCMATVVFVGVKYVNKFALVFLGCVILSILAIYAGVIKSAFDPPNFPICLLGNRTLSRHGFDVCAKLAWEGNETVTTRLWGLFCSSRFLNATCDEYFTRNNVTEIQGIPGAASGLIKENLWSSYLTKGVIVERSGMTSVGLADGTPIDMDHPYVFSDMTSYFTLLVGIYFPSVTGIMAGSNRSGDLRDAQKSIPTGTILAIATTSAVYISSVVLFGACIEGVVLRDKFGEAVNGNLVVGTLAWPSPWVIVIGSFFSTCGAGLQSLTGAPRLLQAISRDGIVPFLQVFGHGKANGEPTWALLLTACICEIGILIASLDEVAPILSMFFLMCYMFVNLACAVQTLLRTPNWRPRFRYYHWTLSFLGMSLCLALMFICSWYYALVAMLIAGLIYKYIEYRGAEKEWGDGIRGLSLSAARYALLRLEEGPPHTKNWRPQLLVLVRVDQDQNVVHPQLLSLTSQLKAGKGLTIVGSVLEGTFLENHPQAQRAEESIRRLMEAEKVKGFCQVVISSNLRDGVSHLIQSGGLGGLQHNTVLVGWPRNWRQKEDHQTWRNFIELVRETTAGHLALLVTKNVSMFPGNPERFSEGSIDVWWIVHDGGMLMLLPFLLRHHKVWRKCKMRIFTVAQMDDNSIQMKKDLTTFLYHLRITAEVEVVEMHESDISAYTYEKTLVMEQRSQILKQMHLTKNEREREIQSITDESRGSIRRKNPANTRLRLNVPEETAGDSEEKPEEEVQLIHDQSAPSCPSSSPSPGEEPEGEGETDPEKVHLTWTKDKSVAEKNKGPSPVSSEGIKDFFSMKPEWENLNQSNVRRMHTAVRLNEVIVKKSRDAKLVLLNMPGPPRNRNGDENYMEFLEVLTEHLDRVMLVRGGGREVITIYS
# CHT block: inhibitors of human choline transporter CHT; CHT-expressing cells, membrane potential dye, choline response; hits give low values; B-score at 10 µM; AID 488975, 2010; 0.86% of 310,000 active;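 active means B-score over 3 SD under the library average, and starting fluorescence ratio not unusually high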;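 further: choline stimulus applied at its EC90 after an EC20 pre-addition; B-score computed on integrated fluorescence ratio after choline addition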
# CHT allo act: CHT positive allosteric modulators, primary screen, cell-based, membrane potential dye, choline EC20 | AID 488977, 2010 | B-score at 10 µM | CHT-expressing cells; hits give high values; LV-AA mutant CHT in HEK293 cells | 0.49% of 310,000 active;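 active means initial fluorescence not abnormally high and integrated response B-score, plate-corrected, over 3 SD above library mean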
# Rad51 HR inh: human RAD51 strand exchange inhibitors, primary screen, biochemical, fluorescence; inhibition, % at 10 µM; hRad51 DNA strand exchange, fluorescence dequenching; AID 1385, 2008; 0.085% of 200,000 active;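 active means inhibition above 40% at the single screening dose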;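 further: 0% = DMSO control wells and 100% = blanks with heterologous ssDNA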
#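 Test system: preformed human Rad51 ssDNA filaments. Compound dosing: single dose, 10 µM final compound. Incubation: filaments 15 min 37 °C, then compound 30 min. Technique: FRET fluorescence dequenching, excitation 485 nm, emission 520 nm. Read-out basis: percent inhibition from fluorescence, normalised to plate control and blank means. Benchmarks: plate controls and plate blanks.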
# * = called active by the depositor; i = inactive; . = not tested or not shown.
SMILES,KCC2 mod,CHT block,CHT allo act,Rad51 HR inh
COc1ccc(CN(C)CC(=O)NC(=O)NCc2ccccc2)cc1OC,5*,i,i,.
O=C(NC(=S)Nc1cccc(Cl)c1N1CCCCC1)c1ccco1,6.7*,i,i,-7
Cc1ccc(Nc2cc(C)nc3ccc(C)cc23)cc1,.,i,i,.
NC(N)=N/N=C/c1ccc(Cl)cc1Cl,-0.01,-7.9*,i,21
Cc1cccc(C)c1NC(=S)NC(=O)c1ccc(Br)o1,192*,i,i,2
Clc1ccccc1-c1nnc2sc(CCc3ccccc3)nn12,-3.4*,i,i,-6
CC1CCc2sc(C(=O)NN=C3CCC(c4ccccc4)CC3)cc2C1 (stereo not drawn),0.15,i,i,2
O=C(Nc1nnc(-c2ccccc2Cl)o1)c1ccc(S(=O)(=O)N2CCCCCC2)cc1,8.5*,i,i,11
Cc1ccc(C)c(NC(=S)N=Nc2c(O)n(C)c3ccc(S(=O)(=O)N4CCOCC4)cc23)c1,5.7*,i,i,6
CCCCCC/C(C)=C1/SC(=S)NC1=O,53*,i,i,3
C#CCOCCOCCOCCNc1nc(N2CCN(C(=O)CCCCCCCCCCNC(=O)[C@H]([C@@H](C)CC)n3cc(CCCCN=C(N)N)nn3)CC2)nc(N2CCN(C(=O)CCCCCCCCCCNC(=O)[C@H](CCCCN)n3cc(C)nn3)CC2)n1,.,i,6.3*,.
CCOC(=O)C1=C(C)N=c2s/c(=C/c3cccc([N+](=O)[O-])c3O)c(=O)n2C1c1ccccc1 (stereo not drawn),.,-8*,i,.
COc1ccc(NC(=O)C(Cc2ccccc2)n2cccc2)cc1OC (stereo not drawn),0.6,i,i,20
CCOC(=O)c1cn(Cc2ccccc2)nc1-c1ccccc1,.,i,i,.
O=C(c1ccc2ccccc2n1)N1CCN(c2ccccc2O)CC1,-0.65,i,i,87*
CCn1c(SCC(N)=O)nc2sc3c(c2c1=O)CCCC3,60*,i,i,-1
COC(=O)c1ccc(N2CCOCC2)c(NC(=O)c2cccnc2)c1,.,i,i,.
CCCCn1c(NC(=S)Nc2ccccc2)nc2ccccc21,47*,i,i,10
COc1ccccc1-c1cc(C(=O)Nc2cccnc2)no1,-1.5,i,11*,.
CN(C(=S)NC(=O)c1ccccc1Br)C1CCCCC1,31*,i,i,-7
Cc1ccc(C(=O)Nc2cccnc2N2CCN(C)CC2)cc1,0.33,i,i,-17
CC(=O)Nc1cccc(N(C)S(C)(=O)=O)c1,1.9,i,i,-3
CCc1cc(C(=O)NNC(=S)NC2CCCCC2)cs1,.,i,i,.
Cc1onc(-c2ccccc2)c1C(=O)Nc1sc2c(c1C#N)CCC2,-0.24,i,i,-4
Cc1c(-c2ccccc2)sc2nc[nH]c(=S)c12,90*,i,i,-6
SMILES,KCC2 mod,CHT block,CHT allo act,Rad51 HR inh
CCOc1ccc(NC(=O)CN(C)C(=O)c2cc3c(s2)CCCCC3)cc1OCC,.,i,i,.
CC(C)NC(=O)c1nn2c(C(F)(F)F)cc(-c3ccco3)nc2c1Cl,-0.27,i,i,-6
CCc1nn(C(C)C(=O)NCc2cccc(OC)c2)c(=O)c2cc3occc3n12 (stereo not drawn),.,i,i,.
O=C(O)C(Cc1ccccc1)N1C(=O)/C(=C/c2cccc3ccccc23)SC1=S (stereo not drawn),-7.2*,i,i,3
CC1=NN(c2ccc(Br)cc2)C(=O)/C1=C/c1ccc(-c2ccccc2C(=O)O)o1,.,-7.2*,i,.
Cc1ccc(C(=O)NNC(=S)NC(=O)c2ccco2)cc1,55*,i,i,-4
COc1cccc(/C=C/C(=O)Nc2ccc3nc4n(c(=O)c3c2)CCCC4)c1OC,-1.9,i,i,-7
COc1ccc(NC(=O)C(=O)NNC(=O)c2cccs2)cc1,12*,i,i,-14
COc1cc(/C=N/n2nnnc2N)cc(Cl)c1OC,.,i,i,.
Cc1cccc(C)c1NC(=O)c1c[nH]c2ccccc12,.,i,i,.
COC(=O)c1ccccc1NC(=O)C(C)c1ccc([N+](=O)[O-])cc1 (stereo not drawn),-0.031,i,i,42*
CCOC(=O)c1c(NC(=S)NCCc2ccccc2)sc2c1CC(C(C)C)OC2 (stereo not drawn),8.9*,i,i,-2
Cc1ccc(-c2nc(Nc3cccc(C)c3)sc2CC(=O)O)cc1,-4.2*,i,i,-6
Cc1nn(-c2ccccc2)c(Cl)c1/C=C(\CC(=O)O)c1nc2ccccc2s1,-3*,i,i,-1
COc1ccc(C(=O)NC(=S)N(Cc2ccccc2)Cc2ccccc2)cc1,64*,i,i,4
O=C(NC(=S)Nc1ccccc1N1CCCCC1)c1ccco1,20*,i,i,-6
CCOn1c(=O)c(-c2cccs2)[n+]([O-])c2ccccc21,3.8*,i,i,-3
Cc1ccc(S(=O)(=O)N2[C@@H](c3cccc(Cl)c3)C(C(=O)O)=CC[C@H]2c2ccc(Cl)cc2)cc1,.,i,i,.
O=C(c1cccc(S(=O)(=O)N2CCCC2)c1)N1CCN(c2ccccc2)CC1,-0.13,i,i,7
CN1CCN(CCCNC(=O)c2ccc(/C=C3/Sc4ccccc4N(Cc4cccc(Cl)c4)C3=O)cc2)CC1,0.6,.,.,.
N=c1c(C(=O)NC2CCCCC2)cc2c(=O)n3ccccc3nc2n1CCc1ccccc1,.,i,7.3*,.
Cc1onc(-c2ccccc2)c1C(=O)NC(=S)Nc1sc2c(c1C#N)CCCC2,23*,i,i,-1
COc1cc(NS(=O)(=O)c2ccc(NC(=O)/C(=C\c3ccccc3OC)NC(=O)c3ccccc3)cc2)nc(OC)n1,.,i,i,-9
O=C(NC(=S)N(Cc1ccccc1)Cc1ccccc1)c1ccccc1F,65*,i,i,-9
O=C1N(CN2CCOCC2)c2ccccc2C12OCC(CCl)O2 (stereo not drawn),.,i,i,.
SMILES,KCC2 mod,CHT block,CHT allo act,Rad51 HR inh
CCc1ccc(S(=O)(=O)NCc2csc(-c3ccccc3)n2)s1,-4.9*,i,i,-8
C/C(CC(=O)Nc1ccc2c(c1)OCCO2)=N\NC(=O)COc1ccc(Cl)c(C)c1,.,i,i,.
COC(=O)/C(C#N)=C/c1cc(C)sc1C,-0.32,i,i,4
CC1CCCC(NC(=S)NC(=O)c2cncc(Br)c2)C1C (stereo not drawn),51*,i,i,1
CC(C)Cc1csc(NC(=O)c2ccccc2Cl)c1C(=O)O,-0.12,i,i,.
CCC1(CC)C(=O)C2=C3C1[C@H](C(=O)OC)CC(C(=O)OC)C[C@H]3[C@H]1C(=O)N(c3ccccc3)C(=O)[C@H]1[C@H]2C (stereo partly drawn),.,i,i,5
CCc1cccc2c(C=C(C#N)C#N)cn(CC(=O)N3CCCC3)c12,.,i,i,2
Cc1cc(C)cc(C(=O)/C=C2\NC(=O)CS2)c1,6.4*,i,i,-11
CCCCCCCN1C(Nc2ccccc2)=NC[C@@H]1Cc1ccccc1,.,i,i,.
CCSc1nc2sc3c(c2c(=O)n1CC)CCC3,.,i,i,.
